Reference: ChEMBL document CHEMBL1126873, “Inhibitors of acyl-Coa:cholesterol acyltransferase. 4. A novel series of urea ACAT inhibitors as potential hypocholesterolemic agents” (J Med Chem, 1993)

Legend:
O-acyltransferase = O-acyltransferase (Oryctolagus cuniculus, UniProt G1SFD9); experiment: In vitro inhibition of Acyl coenzyme A:cholesterol acyltransferase using intestinal microsomes isolated from cholesterol fed rabbits; parameters: species or system Intestine
Rattus norvegicus = organism: Rattus norvegicus; experiment: Percent change in total cholesterol (TC) in cholic acid, cholesterol and peanut oil fed rats; format: functional
Summary of the method: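 Rats fed a diet of cholic acid (0.3%), cholesterol (1.5%) and peanut oil (5.5%) received each compound in the diet at 0.05% for one week. Plasma total cholesterol was measured and expressed as percent change from control. Significance versus control was tested.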

Sequence of O-acyltransferase (G1SFD9 1-524): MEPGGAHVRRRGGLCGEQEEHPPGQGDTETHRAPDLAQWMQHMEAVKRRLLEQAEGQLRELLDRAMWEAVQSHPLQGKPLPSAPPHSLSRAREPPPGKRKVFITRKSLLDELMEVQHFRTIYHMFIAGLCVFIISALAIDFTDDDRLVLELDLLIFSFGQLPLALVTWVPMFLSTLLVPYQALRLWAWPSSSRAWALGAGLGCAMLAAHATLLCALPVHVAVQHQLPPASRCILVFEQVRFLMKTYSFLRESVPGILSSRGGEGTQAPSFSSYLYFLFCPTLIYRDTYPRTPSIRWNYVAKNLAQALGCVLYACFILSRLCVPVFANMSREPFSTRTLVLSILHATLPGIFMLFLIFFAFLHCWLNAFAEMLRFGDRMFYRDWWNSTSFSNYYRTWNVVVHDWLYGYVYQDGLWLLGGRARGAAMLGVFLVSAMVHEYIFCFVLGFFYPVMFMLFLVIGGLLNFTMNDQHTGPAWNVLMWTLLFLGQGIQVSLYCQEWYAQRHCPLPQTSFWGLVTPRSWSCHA

SMILES	IC50 (O-acyltransferase)	Change (Rattus norvegicus)
Cc1cccc(C)c1NC(=O)NCC1(c2ccccc2)CCCC1	190 nM	
CC(C)c1cccc(C(C)C)c1NC(=S)NCC1(c2ccccc2)CCCC1	2330 nM	
O=C(NCC1(c2ccccc2)CCCCC1)Nc1cccc(Cl)c1Cl	1300 nM	
CC(C)c1cccc(C(C)C)c1NC(=O)NC(C)(C)Cc1ccccc1	77 nM	
CC(C)c1cccc(C(C)C)c1N=C(N)NCC1(c2ccccc2)CCCC1	12000 nM	
Cc1cc(C)c(NC(=O)NCC2(c3ccccc3)CCCC2)c(C)c1	3300 nM	
CCCCCC(CCCCC)(CNC(=O)Nc1c(C(C)C)cccc1C(C)C)c1ccccc1	26 nM	
CCc1cccc(CC)c1NC(=O)NCC1(c2ccccc2)CCCCC1	51 nM	-60%
Cc1cccc(NC(=O)NCC2(c3ccccc3)CCCCC2)c1	2800 nM	
Cc1ccccc1NC(=O)NCC1(c2ccccc2)CCCCC1	640 nM	
CC(C)c1cccc(C(C)C)c1NC(=O)NCCc1cccc2ccccc12	41 nM	
CC(C)c1cccc(C(C)C)c1NC(=O)NCC1(c2cccs2)CCCC1	12 nM	
O=C(NCC1(c2ccccc2)CCCCC1)Nc1ccccc1	2300 nM	
O=C(NCC1(c2ccccc2)CCCCC1)Nc1ccc(Cl)c(Cl)c1	3800 nM	
CC(C)c1cccc(C(C)C)c1NC(=O)NC1CC1c1ccccc1 (configuration not stated)	2000 nM	
COc1ccccc1NC(=O)NCC1(c2ccccc2)CCCCC1	270 nM	
CC(C)c1ccccc1NC(=O)NCC1(c2ccccc2)CCCCC1	390 nM	
Cc1cccc(C(C)C)c1NC(=O)NCC1(c2ccccc2)CCCCC1	58 nM	-56%
CC(C)c1cccc(C(C)C)c1NC(=O)NCC1(c2ccc3ccccc3c2)CCCC1	260 nM	
CCCCCCC(CCCCCC)(CNC(=O)Nc1c(C(C)C)cccc1C(C)C)c1ccccc1	120 nM	
CC(C)c1cccc(C(C)C)c1NC(=O)NC(Cc1ccccc1)c1ccccc1 (configuration not stated)	31 nM	
O=C(NCC1(c2ccccc2)CCCCC1)Nc1ccc(Cl)cc1	2200 nM	
COc1cccc(NC(=O)NCC2(c3ccccc3)CCCCC2)c1	2500 nM	
Cc1cccc(C)c1NC(=O)NCC1(c2ccccc2)CCCCC1	120 nM	-44%

SMILES	IC50 (O-acyltransferase)	Change (Rattus norvegicus)
CC(C)c1cccc(C(C)C)c1NC(=O)NCCc1ccccc1	88 nM	
CC(C)c1cccc(C(C)C)c1NC(=O)NCc1ccccc1	360 nM	
CCOC(=O)c1ccccc1NC(=O)NCC1(c2ccccc2)CCCCC1	4200 nM	
CCC(CC)(CNC(=O)Nc1c(C(C)C)cccc1C(C)C)c1ccccc1	17 nM	
COc1ccc(NC(=O)NCC2(c3ccccc3)CCCCC2)cc1	4900 nM	
CC(C)c1cccc(C(C)C)c1NC(=O)NCCC(c1ccccc1)c1ccccc1	140 nM	
Cc1ccc(NC(=O)NCC2(c3ccccc3)CCCCC2)cc1	4500 nM	
CCCCC(CCCC)(CNC(=O)Nc1c(C(C)C)cccc1C(C)C)c1ccccc1	30 nM	
O=C(NCC1(c2ccccc2)CCCC1)Nc1ccc(F)cc1F	1300 nM	
CC(C)c1cccc(C(C)C)c1NC(=O)NCC1(c2ccsc2)CCCC1	18 nM	
CC(C)c1cccc(C(C)C)c1NC(=O)NC1(c2ccccc2)CCCC1	65 nM	
CCc1cccc(CC)c1NC(=O)NCC1(c2ccccc2)CCCC1	56 nM	-63%
CC(C)c1cccc(C(C)C)c1NC(=O)NCCc1ccc2ccccc2c1	39 nM	
O=C(NCC1(c2ccccc2)CCCCC1)Nc1ccc(I)cc1	2300 nM	
CC(C)c1cccc(C(C)C)c1NC(=O)NCC1(c2ccccc2)CCC1	28 nM	
O=C(NCC1(c2ccccc2)CCCC1)Nc1c(Cl)cccc1Cl	240 nM	
CC(C)c1cccc(C(C)C)c1NC(=O)NCCCc1ccccc1	191 nM	
CC(C)c1cccc(C(C)C)c1NC(=O)NCC1(c2ccccc2)CC1	18 nM	
CC(C)c1cccc(C(C)C)c1NC(=O)NCC1(c2cccnc2)CCCC1	97 nM	
CN(C)c1cccc(N(C)C)c1NC(=O)NCC1(c2ccccc2)CCCC1	110 nM	
Cc1cccc(C(C)(C)C)c1NC(=O)NCC1(c2ccccc2)CCCCC1	54 nM	-51%
CC(C)c1cccc(C(C)C)c1OC(=O)NCC1(c2ccccc2)CCCC1	49 nM	
O=C(NCC1(c2ccccc2)CCCC1)Nc1c(Cl)cc(Cl)cc1Cl	960 nM	
Cc1cccc(C(C)(C)C)c1NC(=O)NCC1(c2ccccc2)CCCC1	18 nM	-61%

SMILES	IC50 (O-acyltransferase)	Change (Rattus norvegicus)
CC(C)c1cccc(C(C)C)c1NC(=NC#N)NCC1(c2ccccc2)CCCC1	10000 nM	
COc1cc(OC)c(NC(=O)NCC2(c3ccccc3)CCCC2)c(OC)c1	1400 nM	
CC(C)c1cccc(C(C)C)c1NC(=O)NCC1c2ccccc2-c2ccccc21	27 nM	
CC(C)c1cccc(C(C)C)c1NC(=O)NC1CCCc2ccccc21 (configuration not stated)	850 nM	
Cc1cccc(C(C)C)c1NC(=O)NCC1(c2ccccc2)CCCC1	16 nM	-65%
CC(C)c1cccc(C(C)C)c1NC(=O)NCC1(c2ccccc2)CCCC1	17 nM	-73%
CC(C)c1cccc(C(C)C)c1NC(=O)NC(=O)C1(c2ccccc2)CCCC1	160 nM	
CCc1cccc(C(C)C)c1NC(=O)NCC1(c2ccccc2)CCCC1	25 nM	-59%
CCOC(=O)c1ccc(NC(=O)NCC2(c3ccccc3)CCCCC2)cc1	6100 nM	
O=C(NCC1(c2ccccc2)CCCC1)Nc1c(F)cc(F)cc1F	870 nM	
Cc1ccc(C)c(NC(=O)NCC2(c3ccccc3)CCCCC2)c1	470 nM	
O=C(NCC1(c2ccccc2)CCCCC1)Nc1cc(Cl)ccc1Cl	2700 nM	
CCc1cccc(C(C)C)c1NC(=O)NCC1(c2ccccc2)CCCCC1	20 nM	-70%
CC(C)c1cccc(C(C)C)c1NC(=O)Nc1ccccc1	910 nM	
CC(C)c1cccc(C(C)C)c1NC(=O)NCC1(c2ccccc2)CCCCC1	21 nM	-73%
O=C(NCC1(c2ccccc2)CCCCC1)Nc1ccccc1C(F)(F)F	200 nM	
CC(C)c1ccc(NC(=O)NCC2(c3ccccc3)CCCCC2)cc1	1500 nM	
CC(C)c1cccc(C(C)C)c1NC(=O)NCC1(c2cccc3ccccc23)CCCC1	34 nM	
Cc1ccc(NC(=O)NCC2(c3ccccc3)CCCCC2)c(C)c1	5500 nM	
CC(C)c1cccc(C(C)C)c1NC(=O)NCC(c1ccccc1)C(C)(C)C (configuration not stated)	160 nM	
CC(C)c1cccc(C(C)C)c1NC(=O)NCC(C)(C)c1ccccc1	26 nM	
CCCC(CCC)(CNC(=O)Nc1c(C(C)C)cccc1C(C)C)c1ccccc1	30 nM	
CC(C)c1cccc(C(C)C)c1NS(=O)(=O)NCC1(c2ccccc2)CCCC1	180 nM	
